Laboratory results reported in ChEMBL document CHEMBL1130289, “Polyanion inhibitors of human immunodeficiency virus and other viruses. 5. Telomerized anionic surfactants derived from amino acids” (J Med Chem, 1997).

What was measured:
[1] = test system: CEM-4; experiment: Cytotoxic concentration required to reduce the viability of uninfected cells by 50% after 5 days of incubation in the presence on CEM-4 cells.; type: functional; conditions: Homo sapiens, CEM-4, 120 h
Summary of the method: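 Uninfected CEM-4 cells were incubated with compound for 5 days. CC50 is the concentration that reduced viability by 50%. Values average at least two separate experiments.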

[2] = test system: Human immunodeficiency virus 1; experiment: Inhibitory concentration required to inhibit HIV-induced cytopathicity in CEM-4 cells by 50% based in the MTT assay; Not active; type: functional, organism-based
[3] = test system: Human immunodeficiency virus 1; experiment: Inhibitory concentration required to inhibit HIV-induced cytopathicity in CEM-4 cells by 50% based in the MTT assay; type: functional, organism-based; conditions: Human immunodeficiency virus 1, CEM-4
[4] = test system: Coxsackievirus; experiment: Concentration required to inhibit Coxsackie induced cytopathicity in HeLa cells by 50%; type: functional, organism-based
Summary of the method: (§1)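 Virus was added to the cell monolayers in the presence of compound. Incubation continued until the viral cytopathic effect was scored. IC50 is the concentration that reduced virus-induced cytopathicity by 50%.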

[5] = test system: Poliovirus 1; experiment: Concentration required to inhibit Polio-1 induced cytopathicity in HeLa cells by 50%; type: functional, organism-based; conditions: Enterovirus C
[6] = test system: Vesicular stomatitis virus; experiment: Concentration required to inhibit vesicular stomatitis induced cytopathicity in E6SM cells by 50%; type: functional, organism-based
[7] = test system: E6SM; experiment: Minimum cytotoxic concentration required to cause a microscopically detectable alteration of normal cell morphology in E6SM cells; type: functional, Homo sapiens
Summary of the method: (§2)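 Uninfected E6SM, HeLa or Vero cells were exposed to compound and examined by microscopy. MCC is the lowest concentration causing a detectable alteration of normal cell morphology.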

[8] = test system: Human alphaherpesvirus 1; experiment: Concentration required to inhibit HSV-1(KOS) induced cytopathicity in E6SM cells by 50%; conditions: Human alphaherpesvirus 1, E6SM
[9] = test system: Human alphaherpesvirus 2; experiment: Concentration required to inhibit HSV-2(G) induced cytopathicity in E6SM cells by 50%; conditions: Human alphaherpesvirus 2, E6SM
[10] = test system: Human immunodeficiency virus 2; experiment: Concentration required to inhibit by 50% syncytium formation between MOLT-4 cells and HIV-2 (ROD) infected HUT-78 cells; type: functional, organism-based; conditions: Human immunodeficiency virus 2, MOLT-4
Summary of the method: (§3)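 Uninfected MOLT-4 cells were co-cultured with HUT-78 cells chronically infected with HIV-1 (IIIB) or HIV-2 (ROD), in the presence of compound. The end point was syncytium formation, and IC50 is the concentration giving 50% inhibition. Values are means of two separate experiments.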

[11] = test system: Vero; experiment: Minimum cytotoxic concentration required to cause a microscopically detectable alteration of normal cell morphology in Vero cells; type: functional, Chlorocebus sabaeus; summary of the method: as §2
[12] = test system: Tacaribe virus; experiment: Concentration required to inhibit Tacaribe induced cytopathicity in Vero cells by 50%; type: functional, cell-based; conditions: Mammarenavirus tacaribeense
[13] = test system: Human immunodeficiency virus 1; experiment: Concentration required to inhibit by 50% syncytium formation between MOLT-4 cells and HIV-1(IIIB); type: functional, organism-based; conditions: Human immunodeficiency virus 1, MOLT-4; summary of the method: as §3
[14] = test system: Human betaherpesvirus 5; experiment: Concentration required to inhibit HCMV(Davis) induced cytopathicity in HEL cells by 50%; type: functional, organism-based; conditions: Human betaherpesvirus 5, HEL; summary of the method: as §1
[15] = test system: Human immunodeficiency virus 1; experiment: Concentration required to inhibit HIV-1 induced cytopathicity in MT-4 cells by 50%; type: functional, organism-based; conditions: Human immunodeficiency virus 1, MT4
Summary of the method: (§4)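 MT-4 cells were infected with HIV-1 (strain HTLV-IIIB/LAI) or HIV-2 (strain LAV-2 ROD) and exposed to compound. IC50 is the concentration that inhibited HIV-induced cytopathicity by 50%. Values are means of two separate experiments.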

[16] = test system: Sindbis virus; experiment: Concentration required to inhibit Sindbis induced cytopathicity in Vero cells by 50%; type: functional, organism-based; summary of the method: as §1
[17] = test system: HEL; experiment: Minimum cytotoxic concentration required to cause a microscopically detectable alteration of normal cell morphology in HEL cells; type: functional, Homo sapiens
[18] = test system: Semliki Forest virus; experiment: Concentration required to inhibit forest induced cytopathicity in Vero cells by 50%; type: functional, organism-based; summary of the method: as §1
[19] = test system: Junin virus; experiment: Concentration required to inhibit Junin induced cytopathicity in Vero cells by 50%; type: functional, organism-based; conditions: Mammarenavirus juninense
[20] = test system: Human alphaherpesvirus 1; experiment: Concentration required to inhibit HSV-1 TK-(B2006) induced cytopathicity in E6SM cells by 50%; conditions: Human alphaherpesvirus 1, E6SM
[21] = test system: Mammalian orthoreovirus 1; experiment: Concentration required to inhibit reovirus-1 induced cytopathicity in Vero cells by 50%; type: functional, organism-based; conditions: Mammalian orthoreovirus 1, Vero; summary of the method: as §1
[22] = test system: Vaccinia virus; experiment: Concentration required to inhibit Vaccinia induced cytopathicity in E6SM cells by 50%; type: functional, organism-based; conditions: Orthopoxvirus vaccinia
[23] = test system: Human immunodeficiency virus 2; experiment: Concentration required to inhibit HIV-2 induced cytopathicity in MT-4 cells by 50%; type: functional, organism-based; conditions: Human immunodeficiency virus 2, MT4; summary of the method: as §4
[24] = test system: HeLa; experiment: Minimum cytotoxic concentration required to cause a microscopically detectable alteration of normal cell morphology in HeLa cells; type: functional, Homo sapiens; summary of the method: as §2
[25] = test system: MT4; experiment: Concentration required to reduce the viability of mock-infected MT-4 cells by 50%; type: functional; conditions: Homo sapiens
Summary of the method: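 Mock-infected MT-4 cells were exposed to compound. CC50 is the concentration that reduced cell viability by 50%. Values are means of two separate experiments.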

[26] = test system: Human betaherpesvirus 5; experiment: Concentration required to inhibit HCMV(AD169) induced cytopathicity in HEL cells by 50%; type: functional, organism-based; conditions: Human betaherpesvirus 5, HEL; summary of the method: as §1
[27] = test system: Human respirovirus 3; experiment: Concentration required to inhibit parainfluenza-3 induced cytopathicity in Vero cells by 50%; type: functional, organism-based; conditions: Human respirovirus 3, Vero; summary of the method: as §1

Question: How did the CC50 [1] turn out when `CCCCCCCCCCCCSCCCCC(=O)NCCCCCCCCCCC(=O)NC(CCC(=O)[O-])C(=O)O.[Na+]` (configuration not stated) was run?
Answer: The CC50 was > 100 µg/mL.

Question: What about the IC50 [2] of the same compound?
Answer: The IC50 was “Not Active”.

Question: Which results are given for `CCCCCCCCCCCCSCCCCCCC(=O)N(CC)CCCCCCCCCCC(=O)NC(CCC(=O)[O-])C(=O)O.[Na+]` (configuration not stated)?
Answer: CC50 [1]: > 100 µg/mL; IC50 [3]: 21 µg/mL

Question: `CCCCCCCCCCCCSCCCCCCCCCCCCCCCCCCCCCCCCCCCCCCC(=O)NCCCCCCCCCCC(=O)NC(CCC(=O)[O-])C(=O)O.[Na+]` (configuration not stated) was tested. Which CC50 [1] did it give?
Answer: Its CC50 is > 100 µg/mL.

Question: And the IC50 [3]?
Answer: Its IC50 is 15 µg/mL.

Question: Which results are given for `CCCCCCCCCCCCSCCCCCCCCCCCCCCC(=O)NCCCCCCCCCCC(=O)NC(CCC(=O)[O-])C(=O)O.[Na+]` (configuration not stated)?
Answer: CC50 [1]: > 100 µg/mL; IC50 [3]: 12 µg/mL

Question: What does the source list for `CCCCCCCCCCCCSCCCCCCCCCCC(=O)N(CC)CCCCCCCCCCC(=O)NCC(=O)[O-].[Na+]`?
Answer: CC50 [1]: > 100 µg/mL; IC50 [3]: 120 µg/mL

Question: How did the CC50 [1] turn out when `CCCCCCCCCCCCSCCCCCCCCCCCCCCCCCCCCCCCCCCC(=O)N(C)CCCCCCCCCCC(=O)[O-].[Na+]` was run?
Answer: Its CC50 is > 200 µg/mL.

Question: And the IC50 [2]?
Answer: Its IC50 is “Not Active”.

Question: How did the CC50 [1] turn out when `CCCCCCCCCCCCSCCCCCCCCCCCCCCCCCCCCCCC(=O)N(CC)CCCCCCCCCCC(=O)[O-].[Na+]` was run?
Answer: Its CC50 is 50 µg/mL.

Question: What about the IC50 [3] of the same compound?
Answer: Its IC50 is 4 µg/mL.

Question: For `CCCCCCCCCCCCSCCCCCCCCCCCCCCCCC(=O)N(CC)CCCCCCCCCCC(=O)NCCC(=O)[O-].[Na+]`, which CC50 [1] is on record?
Answer: The CC50 was > 100 µg/mL.

Question: And the IC50 [2]?
Answer: The IC50 was “Not Active”.

Question: With `CCCCCCCCCCCCSCCCCCCCCCCCCCCCCCCCCCCCCCCCCC(=O)NCCCCCCCCCCC(=O)NCC(=O)[O-].[Na+]` as the compound, how does the CC50 [1] read?
Answer: Its CC50 is > 300 µg/mL.

Question: And the IC50 [3]?
Answer: The IC50 was 194 µg/mL.

Question: Which results are given for `CCCCCCCCCCCCSCCCCCCCCCCCCCCCCCCCCCCCCCCCCCCCCCCCCCCCCC(=O)N(C)CCCCCCCCCCC(=O)[O-].[Na+]`?
Answer: CC50 [1]: > 200 µg/mL; IC50 [2]: Not Active

Question: With `CCCCCCCCCCCCSCCCCCCCCCCCCCCCCCCCCCCCCCCCCCCCCCCCCCCCCC(=O)NCCCCCCCCCCC(=O)[O-].[Na+]` as the compound, how does the IC50 [4] read?
Answer: The IC50 was > 200 µg/mL.

Question: And the IC50 [5]?
Answer: The IC50 was > 200 µg/mL.

Question: And the IC50 [6]?
Answer: Its IC50 is > 100 µg/mL.

Question: What about the CC50 [1] of the same compound?
Answer: The CC50 was > 50 µg/mL.

Question: And the MMC [7]?
Answer: Its MMC is 200 µg/mL.

Question: And the IC50 [8]?
Answer: The IC50 was > 100 µg/mL.

Question: And the IC50 [9]?
Answer: The IC50 was 20 µg/mL.

Question: And the IC50 [10]?
Answer: Its IC50 is 50 µg/mL.

Question: What about the MMC [11] of the same compound?
Answer: The MMC was >200 µg/mL.

Question: And the IC50 [12]?
Answer: The IC50 was > 50 µg/mL.

Question: What about the IC50 [13] of the same compound?
Answer: The IC50 was 30 µg/mL.

Question: What about the IC50 [2] of the same compound?
Answer: Its IC50 is “Not Active”.

Question: What about the IC50 [14] of the same compound?
Answer: Its IC50 is 15 µg/mL.

Question: What about the IC50 [15] of the same compound?
Answer: The IC50 was 5 µg/mL.

Question: And the IC50 [16]?
Answer: The IC50 was > 200 µg/mL.

Question: What about the MMC [17] of the same compound?
Answer: The MMC was >50 µg/mL.

Question: And the IC50 [18]?
Answer: Its IC50 is > 200 µg/mL.

Question: And the IC50 [19]?
Answer: The IC50 was > 50 µg/mL.

Question: And the IC50 [20]?
Answer: Its IC50 is > 100 µg/mL.

Question: And the IC50 [21]?
Answer: The IC50 was > 200 µg/mL.

Question: And the IC50 [22]?
Answer: The IC50 was > 100 µg/mL.

Question: And the IC50 [23]?
Answer: The IC50 was 1.3 µg/mL.

Question: And the MMC [24]?
Answer: Its MMC is >200 µg/mL.

Question: And the CC50 [25]?
Answer: The CC50 was > 250 µg/mL.

Question: What about the IC50 [26] of the same compound?
Answer: The IC50 was 40 µg/mL.

Question: What about the IC50 [27] of the same compound?
Answer: The IC50 was > 200 µg/mL.

Question: `CCCCCCCCCCCCSCCCCCCCCCCCCCCCCCCCCCCCCCCCCCCCCCCCCCCCCCCCCCCCCCCCCCCCCCCCCC(=O)N(CC)CCCCCCCCCCC(=O)NCCC(=O)[O-].[Na+]` was tested. Which CC50 [1] did it give?
Answer: The CC50 was > 100 µg/mL.

Question: What about the IC50 [2] of the same compound?
Answer: The IC50 was “Not Active”.

Question: Which CC50 [1] does the source give for `CCCCCCCCCCCCSCCCCCCCCCCCCCCCCCCCCCCCCCCCCCCCCCCCCCCCCCCCCCCCCCCCCCCCCCCCCCCCCCCCCCCCCCCCCCCCCC(=O)N(CC)CCCCCCCCCCC(=O)[O-].[Na+]` here?
Answer: The CC50 was 30 µg/mL.

Question: What about the IC50 [3] of the same compound?
Answer: Its IC50 is 5 µg/mL.

Question: What does the source list for `CCCCCCCCCCCCSCCCCCCCCCCCCCCCCC(=O)NCCCCCCCCCCC(=O)NCCC(=O)[O-].[Na+]`?
Answer: CC50 [1]: > 100 µg/mL; IC50 [2]: Not Active
